Measured values published in publication PMC3188669 (Journal of medicinal chemistry, 2011).
One block for each compound: values may come before it.

Key:
Colon26 tumors [1] = experiment: PET imaging and biodistribution in BALB/c mice bearing Colon26 tumors; assay type: in vivo; conditions: for time post injection giving the best imaging contrast: PET
[2] = test system: human basal cell carcinoma (BCC1) cells; experiment: PS uptake, retention and subcellular localization in BCC1 cells; assay type: cell-based; conditions: for lowering of cellular uptake relative to PS 4: 30 min, 200 nM PS; for lowering of cellular uptake relative to PS 4 / subcellular localization after 30 min incubation: serum-free DMEM
How it was run: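 Subconfluent BCC1 cells grown in DMEM with 10% FCS were washed twice in serum-free DMEM. They were incubated with test compound in DMEM with or without 10% FCS: 30 min serum-free at 0.2 μM or 3.2 μM, or 24 h at 3.2 μM. Cells were washed and imaged at 640X under phase contrast and fluorescence (Ex 410/40, Em 675/750 nm). Redistribution was imaged again after 4 h in compound- and serum-free DMEM.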

STAT3 = experiment: Light-mediated photoreaction in BCC1 cells; assay type: cell-based, human; conditions: 2 h PS, 665 nm, 3 J/cm^2
How it was run: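 Subconfluent BCC1 cells were incubated 2 h in serum-free DMEM with 2-fold serial dilutions of test compound and then washed. They were irradiated in serum-free medium at 37°C with 665 nm dye-laser light for 9 min and extracted immediately. Cell PS was measured by extract fluorescence (Ex 415, Em 667 nm). RIPA lysates (20 μg) were immunoblotted for STAT3, EGFR, p38 and P-p38 with ECL detection. STAT3 crosslinking was expressed as % monomer converted to dimer form I.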

Colon26 cells [3] = experiment: PS uptake by Colon26 cells, flow cytometry; assay type: cell-based, mouse; conditions: 24 h post incubation
How it was run: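 Colon26 cells were seeded at 0.33 × 10⁶/well and left overnight. Test compound was added at 100, 200, 400 or 800 nM in triplicate at 37°C, with compound-free wells for autofluorescence. Cells were trypsinised, neutralised in cold medium with 2% FCS, spun at 500 g for 5 min at 4°C, and resuspended in cold PBS/2% FCS on ice in the dark. Flow cytometry used Ex 633 nm and Em 730±45 nm, 10,000 events; mean fluorescence of triplicates minus autofluorescence.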

Colon26 cells [4] = experiment: In vitro photosensitizing efficacy, MTT assay; assay type: cell-based, mouse; conditions: 24 h incubation, variable light doses; for in vitro efficacy (PS 4, 12, 23): Colon26, 0.0625 μM
How it was run: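 Colon26 cells were seeded at 3 × 10³ cells/well in RPMI with 10% FCS and left overnight. Test compound was added for 24 h at 37°C in the dark, then replaced with drug-free complete medium. Cells were irradiated at 0–4 J/cm² at the compound's absorption peak (660–674 nm), 3.2 mW/cm², using an argon-pumped dye laser. After 48 h in the dark, MTT was added for the last 4 h and formazan was dissolved in DMSO. A570 was read. Survival was plotted against light dose; 4 wells, 3 independent repeats.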

Colon26 tumors [5] = experiment: In vivo optical fluorescence imaging in BALB/c mice bearing Colon26 tumors; conditions: for tumor versus skin fluorescence after tumor removal: 1 μmol/kg, 24 h post injection
How it was run: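 Colon26 cells (1×10⁶ in 50 μL serum-free RPMI) were injected subcutaneously into the right posterior axilla and grown to 4–5 mm. Hair was removed the day before dosing. Mice were imaged under ip ketamine/xylazine with 540/40 nm illumination and a long-pass filter for 667/676 nm emission, and autofluorescence was removed by spectral unmixing. Tumor ROI was 20 mm, mean ± SD of 3 mice. After imaging, the tumor was excised and the skin flap imaged.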

Colon26 tumors [6] = experiment: In vivo PDT efficacy in BALB/c mice bearing Colon26 tumors; conditions: 1.0 μmol/kg, light 128 J/cm^2, 14 mW/cm^2 at 24 h post injection, 10 mice/group
How it was run: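 Hair around the subcutaneous tumor was removed. At 4–5 mm diameter, mice received test compound at 1 μmol/kg. At 24 h, unanaesthetised mice restrained in holders were irradiated at 660–674 nm according to compound, with power monitored throughout. Mice were checked daily and volume was calculated as L×W²/2. Cure meant no palpable tumor by day 60–90; mice were euthanised at 400 mm³.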

Compound: CCC1=C(C)c2cc3[nH]c(cc4nc(c5c6[nH]c(cc1n2)c(C)c6C(=O)C5)C(CCC(=O)OC)[C@@H]4C)c(C)c3C(C)OCc1cccc(I)c1 (stereo partly drawn) [PS 1, Methyl 3-devinyl-3-{1′-(m-iodobenzyoxy)-ethyl}pyropheophoride-a]
subcellular localization after subsequent 4 h incubation in PS-free medium ([2]; 3.2 μM PS 1 or 0.2 μM PS 4): lysosomal compartment | lowering of cellular uptake relative to PS 4 [2]: > 100 fold | fluorescence (uptake) in presence of 10% fetal calf serum ([2]; data not shown): ~ 5 fold lower | subcellular localization after 30 min incubation [2]: mitochondrial compartment | photoreaction quantifiable by the biochemical markers (STAT3): ineffective

Compound: Peglate 3-devinyl-3-{1′-(m-iodobenzyoxy)ethyl}pyropheophoride-a [PS 7]
tumor cure (tumor-free on day 60), first series (Fig. 7A) (Colon26 tumors [6]): ineffective | cellular uptake in presence of serum proteins versus serum-free ([2]; 3.2 μM, 24 h, 10% fetal calf serum): several-fold higher | subcellular localization after 24 h incubation ([2]; 3.2 μM, regardless of the incubation conditions): endosomal/lysosomal compartment | lowering of cellular uptake relative to PS 4 [2]: > 100 fold | photoreaction quantifiable by the biochemical markers (STAT3): ineffective

Compound: CCC1=C(C)c2cc3[nH]c(cc4nc(c5c6[nH]c(cc1n2)c(C)c6C(=O)C5)C(CCC(=O)O)[C@@H]4C)c(C)c3C(C)OCc1cccc(I)c1 (stereo partly drawn) [PS 4, 3-devinyl-3-{1′-(m-iodobenzyoxy)-ethyl} pyropheophoride-a]
PS uptake by Colon26 cells (rank order) (Colon26 cells [3]): PS 4 ≥ 23 > 12 | subcellular localization after 30 min incubation [2]: mitochondrial compartment | time post injection giving the best imaging contrast (Colon26 tumors [1]; BALB/c mice, Colon26 tumor): 72 h | in vitro efficacy (PS 4, 12, 23) (Colon26 cells [4]): comparable in vitro efficacy | relative PDT efficacy in vitro (PS 1, 4, 7) (Colon26 cells [4]; Colon26, 0.3 μM): most effective | tumor versus skin fluorescence after tumor removal (Colon26 tumors [5]): tumor avid

Compound: CCc1c(C)c2cc3nc(c4c5[nH]c(cc6nc(cc1[nH]2)C(C)=C6C(C)OCc1cccc(I)c1)c(C)c5C(=O)C4)[C@@H](CCC(=O)O)[C@@H]3C (stereo partly drawn) [PS 12, 3-devinyl-3-ethyl-8-{1′-(m-iodobenzyoxy)-ethyl}-pyropheophoride-a]
PS uptake by Colon26 cells (rank order) (Colon26 cells [3]): PS 4 ≥ 23 > 12 | in vitro efficacy (PS 4, 12, 23) (Colon26 cells [4]): comparable in vitro efficacy | tumor uptake by fluorescence imaging (Colon26 tumors [5]; 1.0 μmol/kg i.v., 24, 48 and 72 h post-injection, 3 mice/group): lower tumor uptake

Compound: CCC1=C(C)c2cc3[nH]c(cc4nc(c5c6[nH]c(cc1n2)c(C)c6C(=O)C5)C(CCC(=O)O)[C@@H]4C)c(C)c3C(C)OCc1cccc([124I])c1 (stereo partly drawn) [PS 6]
tumor uptake (PET) (Colon26 tumors [1]; 24, 48 and 72 h post injection): significant tumor uptake | time of maximum tumor uptake post injection (Colon26 tumors [1]; BALB/c mice, Colon26 tumor): 24 h | time post injection giving the best imaging contrast (Colon26 tumors [1]; BALB/c mice, Colon26 tumor): 72 h

More lines, main results first:

time post injection giving the best imaging contrast (Colon26 tumors [1]; BALB/c mice, Colon26 tumor): 72 h
Compound: CC[C@H]1c2cc3[nH]c4c(c5nc(cc6[nH]c(cc(n2)[C@@H]1C)c(C(C)OCc1cccc([124I])c1)c6C)C(C)=C5CCC(=O)O)CC(=O)c4c3C (stereo partly drawn) [PS 27]

tumor versus skin fluorescence after tumor removal (Colon26 tumors [5]): tumor avid
Compound: CC[C@H]1c2cc3[nH]c4c(c5nc(cc6[nH]c(cc(n2)[C@@H]1C)c(C(C)OCc1cccc(I)c1)c6C)C(C)=C5CCC(=O)O)CC(=O)c4c3C (stereo partly drawn) [PS 23, 3-deacetyl-3-(1′-m-iodobenzyloxyethyl)-7,8-dihydrophylloerythrin]
PS uptake by Colon26 cells (rank order) (Colon26 cells [3]): PS 4 ≥ 23 > 12 | lowering of cellular uptake relative to PS 4 [2]: 2 fold | in vitro efficacy (PS 4, 12, 23) (Colon26 cells [4]): comparable in vitro efficacy
